Experimental data gathered from unrelated publications.
Protocols differ between the studies behind these lines.
BRD1 bromodomain: Bromodomain-containing protein 1, bromodomain (BRD1, Homo sapiens, UniProt O95696)
Si: Sucrase-isomaltase, intestinal (Si, Rattus norvegicus, UniProt P23739)
Abl2: Abl2 (Mus musculus, UniProt Q4JIM5)

Compound | target | test | system | setting | endpoint | result
NS(=O)(=O)c1ccc(Nc2nc(-c3ccc(F)cc3)c3ccccc3n2)cc1 | BRD1 bromodomain | binding, competition with immobilised ligand | – | 1 µM | remaining binding | 2%
Cc1cnc(Nc2ccc(OCCN3CCCC3)cc2)nc1Nc1cccc(S(=O)(=O)NC(C)(C)C)c1 | BRD1 bromodomain | thermal stability, DSF | – | 10 µM | ΔTm | 0.51 °C
O=C1OC[C@H]2OC(=O)c3cc(O)c(O)c(O)c3-c3c(O)c(O)c(O)c4c3C(=O)O[C@H]([C@H]3OC(=O)c5c-4c(O)c(O)c(O)c5[C@H]3O)[C@@H]2OC(=O)c2cc(O)c(O)c(O)c2-c2c1cc(O)c(O)c2O | Si | enzyme activity, inhibitor | – | 200 µg/mL | inhibition | 52.8%
Cc1ccc(NC(=O)c2ccc(C)c(C(F)(F)F)c2)cc1C#Cc1nn(C2CCC(O)CC2)c2ncnc(N)c12 (stereo not shown) | Abl2 | cell-free assay | – | 10 µM | remaining signal | -1%
Cc1cnc(NC2CCOCC2)nc1-n1cnc(C(=O)NC(CN)c2cc(F)cc(Cl)c2)c1 (stereo not shown) | Abl2 | enzyme activity, inhibitor, radiometric | – | 1 µM | remaining activity | 102%
O=C(c1ccc(F)cc1)N(Cc1ccccc1)C1CCCCC1 | 5-hydroxytryptamine receptor 1A (HTR1A, Homo sapiens, UniProt P08908) | ligand displacement, radioligand | – | 10 µM | inhibition | 2%
Nc1ncnc2occ(-c3ccc(NC(=O)Nc4cc(C(F)(F)F)ccc4F)cc3)c12 | Phosphatidylinositol 3-kinase catalytic subunit type 3 (PIK3C3, Homo sapiens, UniProt Q8NEB9) | cell-free assay | – | 20 µM | remaining signal | 73%
Cc1ccc(C(=O)Nc2ccc(CN3CCN(C)CC3)c(C(F)(F)F)c2)cc1C#Cc1cnc2cccnn12 | Hormonally up-regulated neu tumor-associated kinase (HUNK, Homo sapiens, UniProt P57058) | enzyme activity, inhibitor | – | 23.5 nM | remaining activity | 94%
Oc1ccc(-c2nc(-c3ccncc3)c(-c3ccc(F)cc3)[nH]2)cc1 | BRD1 bromodomain | thermal stability, DSF | – | 10 µM | ΔTm | 0.46 °C
CCOCc1nc(O)c(-c2nnc(Cc3ccc(Cl)cn3)o2)c(O)c1-c1c(OC)cccc1OC | Apelin receptor (APLNR, Homo sapiens, UniProt P35414) | binding, radioligand | – | – | koff | 0.00075 s⁻¹
C=C(C)[C@@H]1CCC(C)=C[C@H]1c1c(O)cc(CCCCC)cc1O | Polyunsaturated fatty acid lipoxygenase ALOX12 (ALOX12, Homo sapiens, UniProt P18054) | enzyme activity in cells, inhibitor | PMNL | 10 µM | remaining activity | 131%
O=c1c(O[C@@H]2O[C@H](CO)[C@@H](O)[C@H](O)[C@H]2O)c(-c2ccc(O)c(O)c2)oc2cc(O)cc(O)c12 | Si | enzyme activity, inhibitor | – | 50 µg/mL | inhibition | 30.8%
Cn1c2c(c3ccc(Cl)c(Cl)c31)C(C#N)C1(CCOCC1)NC2=O (stereo not shown) | Rhodopsin kinase GRK1 (GRK1, Homo sapiens, UniProt Q15835) | thermal stability, DSF | – | 10 µM | ΔTm | 0.4 °C
O=C(Nc1cccc(-c2ccn[nH]2)c1)c1cccc2cn[nH]c12 | pqsE (Pseudomonas aeruginosa, UniProt P20581) | thermal stability, DSF | – | 100 µM | ΔTm | 3.4 °C
O=c1c(O[C@@H]2O[C@@H](CO)[C@H](O)[C@H]2O)c(-c2ccc(O)c(O)c2)oc2cc(O)cc(O)c12 | Si | enzyme activity, inhibitor | – | 200 µg/mL | inhibition | 58.3%
CNC(=O)c1cc(Oc2ccc(NC(=O)Nc3ccc(Cl)c(C(F)(F)F)c3)cc2)ccn1 | Abl2 | enzyme activity, inhibitor | – | 0.3 µM | inhibition | 16%
